GPR7 antag – human neuropeptides B/W receptor 1 antagonism; P48145; GPR7-expressing cells, fluorescence antagonist assay; inhibition, % at 4.4 µM; 290,000 compounds, 1.1% hits; AID 1861; in the data active = inhibition above about 16%, passing the limit was not always enough;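 also: cells stimulated with the agonist NPW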
MPTP block – blocks calcium-induced mitochondrial swelling; isolated mouse mitochondria, Ca2+ swelling absorbance, 30 min; inhibition, % at 10 µM; 360,000 compounds, 1.4% hits;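 active = inhibition of 50% or more, scaled per plate between neutral and stimulator controls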
TAAR1 antagonist – human TAAR1 antagonism | CHO RD-HGA16 TAAR1, Fluo-8 calcium fluorescence, antagonist | inhibition, % at 3 µM | AID 624466 | 360,000 compounds, 1.5% hits | Q96RJ0;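 active = inhibition above a per-plate cutoff, the mean inhibition of test compounds on that plate plus 3 SD, cut at about 49% in these data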
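Test system – hTAAR1-expressing CHO RD-HGA16 cells, Gα16-coupled · Reagent – β-PEA at EC80 concentration, post-compound challenge · Compound dosing – 3 µM, single point · Timing – 140 s kinetic read after compound, 140 s after agonist · Detection – Fluo-8 intracellular calcium dye fluorescence, real-time kinetic reads · Control set – DMSO and EC80 PEA controls · Repeats – n of 1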
DAGLB inhibitor – blocks human DAGLB lipase activity. Q8NCG7. HEK293T DAGLB membrane lysate, EnzChek fluorogenic substrate. inhibition, % at 5.17 µM. 340,000 compounds, 0.059% hits. AID 504411; in the data active = inhibition above about 34%
Target sequence (Q8NCG7 whole entry, looked up): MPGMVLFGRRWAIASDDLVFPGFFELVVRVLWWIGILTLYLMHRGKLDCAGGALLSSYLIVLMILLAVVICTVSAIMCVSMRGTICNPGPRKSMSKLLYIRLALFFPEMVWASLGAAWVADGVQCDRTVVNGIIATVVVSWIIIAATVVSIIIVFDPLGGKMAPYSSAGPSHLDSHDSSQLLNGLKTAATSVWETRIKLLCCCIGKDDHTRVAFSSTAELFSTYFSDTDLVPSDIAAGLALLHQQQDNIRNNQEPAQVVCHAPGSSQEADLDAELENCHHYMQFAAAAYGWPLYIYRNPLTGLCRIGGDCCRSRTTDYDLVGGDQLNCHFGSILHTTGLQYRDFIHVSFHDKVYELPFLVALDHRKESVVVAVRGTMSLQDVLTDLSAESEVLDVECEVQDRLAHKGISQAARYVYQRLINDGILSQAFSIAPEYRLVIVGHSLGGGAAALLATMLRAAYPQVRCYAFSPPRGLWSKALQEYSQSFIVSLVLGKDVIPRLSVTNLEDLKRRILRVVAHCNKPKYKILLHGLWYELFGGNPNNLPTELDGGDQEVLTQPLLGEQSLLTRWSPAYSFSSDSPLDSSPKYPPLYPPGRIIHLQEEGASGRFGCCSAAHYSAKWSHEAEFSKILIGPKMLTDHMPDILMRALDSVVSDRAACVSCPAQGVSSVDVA
TAAR1 ag – human TAAR1 agonism | Q96RJ0 | CHO RD-HGA16 TAAR1, Fluo-8 calcium fluorescence; vehicle wells 0%, saturating PEA agonist 100% | activation, % at 3 µM | 360,000 compounds, 0.99% hits;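 active = activation above the mean activation of all test compounds in the run plus 3 SD, cut at about 38% in these data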
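test system = CHO RD-HGA16 cells carrying human TAAR1 plus Gα16 | schedule = 17-24 h seeding, 75 min 37 °C dye, 30 min RT | compound dosing = 3 µM single concentration | control set = DMSO and PEA EC100 | replicates = n 1 | signal = Fluo-8 fluorescence, 5 s baseline then 140 s kinetic read | measure = percent activation vs PEA EC100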
TAAR1 ag conf – confirmation of human TAAR1 agonists. CHO RD-HGA16 TAAR1, Fluo-8 calcium fluorescence; scaled: DMSO 0%, maximal phenethylamine 100%. activation, % at 3 µM. shares compounds with TAAR1 ag. 2,400 compounds, 82% hits;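 active = activation above a cutoff set at the run's mean compound activation plus 3 SD, cut at about 39% in these data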
Ga16 nonsel ag – nonselective agonist in parental cells, TAAR1 agonist counter-screen | activation, % at 3 µM | AID 651787 | shares compounds with TAAR1 ag | 2,400 compounds, 50% hits | CHO-Ga16 parental, Fluo-8 calcium fluorescence; normalized to maximal ATP response, DMSO zero;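 active = activation above the run cutoff, the mean activation over all tested wells plus 3 SD, cut at about 12% in these data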
TAAR1 desens – TAAR1 response desensitization, agonist counter-screen; shares compounds with TAAR1 ag; CHO RD-HGA16 hTAAR1, Fluo-8 calcium, beta-PEA response inhibition; inhibition, % at 3 µM; 2,400 compounds, 46% hits;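 active = inhibition above the run cutoff, the mean inhibition of all test compounds plus 3 SD, cut at about 49% in these data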;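 also: beta-PEA stimulus applied at its EC80; loss of beta-PEA calcium signal after compound pretreatment read as receptor desensitization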
Ga16 nonsel ant – nonselective Ga16 antagonist in TAAR1 agonist counter-screen; shares compounds with TAAR1 ag; CHO-Ga16 ATP-induced calcium, Fluo-8 fluorescence; inhibition, % at 3 µM; 2,400 compounds, 39% hits; AID 651952;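 active = inhibition above the plate's mean compound inhibition plus 3 SD, computed per plate, cut at about 22% in these data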
Hits are given with their value. Most compounds without a hit are left out; they make up all but 4% or so of the library.

How did OCCNCc1cc(Br)ccc1OCc1ccccc1 do in these assays?
GPR7 antag: inactive; MPTP block: inactive; TAAR1 antagonist: inactive; DAGLB inhibitor: inactive; TAAR1 ag: inactive

How did CCOC(=O)c1c(C)[nH]c(C(=O)CN2C(=O)NC(C)(c3ccc(C)cc3)C2=O)c1C (centres undefined) do in these assays?
MPTP block: inactive; TAAR1 antagonist: inactive; DAGLB inhibitor: inactive; TAAR1 ag: 97.4; TAAR1 ag conf: 101.6; Ga16 nonsel ag: 49.5; TAAR1 desens: 58.1; Ga16 nonsel ant: 32.6

What do the screens show for `COc1ccc(CC(=O)NCc2ccccc2F)cc1S(=O)(=O)N1CCOCC1`?
MPTP block: inactive; TAAR1 antagonist: inactive; DAGLB inhibitor: inactive; TAAR1 ag: inactive

Results for O=C(CSc1nc2scc(-c3ccccc3)c2c(=O)[nH]1)NCCc1ccccc1 ?
GPR7 antag: inactive; MPTP block: inactive; TAAR1 antagonist: inactive; DAGLB inhibitor: inactive; TAAR1 ag: 63.9; TAAR1 ag conf: 64.2; Ga16 nonsel ag: inactive; TAAR1 desens: inactive; Ga16 nonsel ant: inactive

What do the screens show for `CCc1ncn(CCc2ccccc2OC)c1C(C)C`?
MPTP block: inactive; TAAR1 antagonist: inactive; TAAR1 ag: 52.8; TAAR1 ag conf: 63.1; Ga16 nonsel ag: inactive; TAAR1 desens: inactive; Ga16 nonsel ant: inactive

What do the screens show for `c1ccc(Cn2cc(CCOCc3ccccn3)c3ccccc32)cc1`?
TAAR1 antagonist: inactive; TAAR1 ag: inactive

How did Clc1ccccc1Cc1noc(CN2CCN(c3cnccn3)CC2)n1 do in these assays?
GPR7 antag: inactive; MPTP block: inactive; TAAR1 antagonist: inactive; DAGLB inhibitor: inactive; TAAR1 ag: inactive

Results for NC(Cc1ccc(F)cc1)c1csc(Nc2ccc(S(N)(=O)=O)cc2)n1 (centres undefined) ?
MPTP block: inactive; TAAR1 antagonist: inactive; TAAR1 ag: 61.3; TAAR1 ag conf: 76.4; Ga16 nonsel ag: inactive; TAAR1 desens: 52.8; Ga16 nonsel ant: inactive

How did c1ccc(C[C@H]2CN=C(Nc3ccccc3)N2CC2CCC2)cc1 do in these assays?
MPTP block: inactive; TAAR1 antagonist: inactive; DAGLB inhibitor: inactive; TAAR1 ag: inactive

What do the screens show for `O=C(CSC1=NS(=O)(=O)c2cc(F)ccc2N1)NCCc1ccccc1`?
MPTP block: inactive; TAAR1 antagonist: 81.3; DAGLB inhibitor: inactive; TAAR1 ag: 101.5; TAAR1 ag conf: 105.0; Ga16 nonsel ag: inactive; TAAR1 desens: 94.4; Ga16 nonsel ant: inactive

Results for COc1c(/C=C2\SC(=Nc3ccccc3Cl)NC2=O)cccc1[N+](=O)[O-] ?
GPR7 antag: inactive; MPTP block: inactive; TAAR1 antagonist: inactive; DAGLB inhibitor: inactive; TAAR1 ag: inactive

How did OC(c1ccccc1)(c1ccccc1)C1CCN(CCCOc2cc(F)cc(F)c2)CC1 do in these assays?
TAAR1 antagonist: inactive; TAAR1 ag: 49; TAAR1 ag conf: inactive; Ga16 nonsel ag: 32; TAAR1 desens: 49; Ga16 nonsel ant: 46

What do the screens show for `COc1cc(CNc2ncnc3c2ncn3[C@H]2CN(CCc3ccccc3)C[C@@H](CO)O2)cc(OC)c1OC`?
MPTP block: inactive; TAAR1 antagonist: inactive; TAAR1 ag: 59; TAAR1 ag conf: 64; Ga16 nonsel ag: inactive; TAAR1 desens: inactive; Ga16 nonsel ant: inactive

Results for Cc1cc(C)nc(Nc2nc(C(N)Cc3ccc(Cl)cc3)cs2)n1 (centres undefined) ?
MPTP block: inactive; TAAR1 antagonist: 49.8; TAAR1 ag: 62.5; TAAR1 ag conf: 45.4; Ga16 nonsel ag: 27.3; TAAR1 desens: inactive; Ga16 nonsel ant: 32.9

Results for Cc1cc2oc(C(=O)N(Cc3ccccc3)c3ccccn3)cc(=O)c2cc1Cl ?
GPR7 antag: inactive; MPTP block: inactive; TAAR1 antagonist: inactive; TAAR1 ag: inactive

What do the screens show for `CCCCC(=O)NNC(=S)NC(=O)c1ccc(C)cc1`?
GPR7 antag: inactive; MPTP block: inactive; TAAR1 antagonist: inactive; DAGLB inhibitor: inactive; TAAR1 ag: 98.2; TAAR1 ag conf: 82.7; Ga16 nonsel ag: 81.5; TAAR1 desens: inactive; Ga16 nonsel ant: 40.1

What do the screens show for `c1ccc(C2=NN(c3ccccc3)CC2)cc1`?
GPR7 antag: inactive; MPTP block: inactive; TAAR1 antagonist: inactive; DAGLB inhibitor: inactive; TAAR1 ag: inactive

How did Nc1nc(N)c2cc(Sc3ccc(Cl)cc3)ccc2n1 do in these assays?
MPTP block: inactive; TAAR1 antagonist: inactive; DAGLB inhibitor: inactive; TAAR1 ag: 60; TAAR1 ag conf: 65; Ga16 nonsel ag: 40; TAAR1 desens: 56; Ga16 nonsel ant: 40

Results for Cc1ccccc1Oc1ccc(Oc2ccccc2C)nn1 ?
GPR7 antag: inactive; MPTP block: inactive; TAAR1 antagonist: inactive; DAGLB inhibitor: inactive; TAAR1 ag: 60.1; TAAR1 ag conf: inactive; Ga16 nonsel ag: inactive; TAAR1 desens: inactive; Ga16 nonsel ant: inactive

What do the screens show for `Nc1nc2ccccc2n1S(=O)(=O)c1ccccc1`?
MPTP block: inactive; TAAR1 antagonist: inactive; TAAR1 ag: inactive

Results for CCOC(=O)[C@]12CCC=C1N(Cc1cccc3ccccc13)C(=O)[C@H](CC(=O)NCCc1ccccc1OC)C2 ?
MPTP block: inactive; TAAR1 antagonist: inactive; TAAR1 ag: 55.1; TAAR1 ag conf: 69.9; Ga16 nonsel ag: inactive; TAAR1 desens: inactive; Ga16 nonsel ant: inactive

Results for COC(=O)C1=C(C)N(CC(C)C)C(=S)NC1c1cccc(F)c1 (centres undefined) ?
TAAR1 antagonist: inactive; TAAR1 ag: inactive

How did CC(C)Cc1ccc([C@H](C)C(=O)O)cc1 do in these assays?
MPTP block: inactive; TAAR1 antagonist: inactive; DAGLB inhibitor: inactive; TAAR1 ag: inactive

What do the screens show for `Oc1cccc2ccc(Nc3ccccn3)nc12`?
GPR7 antag: inactive; MPTP block: inactive; TAAR1 antagonist: inactive; DAGLB inhibitor: inactive; TAAR1 ag: 47.8; TAAR1 ag conf: 57.9; Ga16 nonsel ag: inactive; TAAR1 desens: inactive; Ga16 nonsel ant: inactive

Compound activity from PubChem BioAssay.
